Assay outcomes: PubChem BioAssay, several laboratories
This is a sample that favours compounds with a hit; in the whole collection about 6% have one here.
PostGolgi yeast – phenotypic screen on post-Golgi transport, primary screen. post-Golgi transport phenotypic cell assay. inhibition, % at 10 µM. 98,000 tested, 0.9% active. AID 739, 2007;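 also: yeast cells grown in 1536-well plates; yeast grown about 18 h at 30C before absorbance read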
E coli WT exp – growth inhibitors of wild-type E. coli, primary screen, strain BW25113, expanded library, OD600. growth inhibition, % at 100 µM. OD600 absorbance. 98,000 tested, 0.15% active. AID 710, 2007;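 active = growth inhibition above about 50% at one test dose, limit read from the data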;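 also: growth measured after 20 h incubation at 37 °C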
tolC growth inh – growth inhibitors of E. coli tolC mutant, primary screen, strain BW25113 ΔtolC::kan, 384-well | AID 573, 2007 | 65,000 tested, 2.2% active | OD615 | growth inhibition, % at 10 µM (by protocol);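 active = growth inhibition at or above a cutoff equal to the mean over every tested compound plus 3 SD, cut at about 60% in these data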;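 also: growth measured after 20 h incubation at 37 °C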
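signal = optical density read at 615 nm | test system = E. coli ΔtolC::kan strain BW25113 | timing = 20 h compound exposure of bacteria at 37 °C | buffer or medium = LB medium plus 50 µg/mL kanamycin | compound dosing = 10 µM final, single dose | evaluation = % inhibition of E. coli growth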
EphB4 ephrin blk – EphB4-ephrin-B2 interaction antagonists, primary screen, biochemical, TNYL-RAW peptide probe, fluorescence polarization; Ephrin type-B receptor 4 (Homo sapiens), P54760; EphB4 LBD / TNYL-RAW-Alexa532 peptide; inhibition, % at 7 µM; 97,000 tested, 0.15% active;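 active = inhibition above the screen-wide mean inhibition plus 3 SD, cut at about 15% in these data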;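 also: 0% = DMSO wells and 100% = excess unlabeled TNYL-RAW peptide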
Target sequence (P54760 whole entry, looked up, the tested form may be a part): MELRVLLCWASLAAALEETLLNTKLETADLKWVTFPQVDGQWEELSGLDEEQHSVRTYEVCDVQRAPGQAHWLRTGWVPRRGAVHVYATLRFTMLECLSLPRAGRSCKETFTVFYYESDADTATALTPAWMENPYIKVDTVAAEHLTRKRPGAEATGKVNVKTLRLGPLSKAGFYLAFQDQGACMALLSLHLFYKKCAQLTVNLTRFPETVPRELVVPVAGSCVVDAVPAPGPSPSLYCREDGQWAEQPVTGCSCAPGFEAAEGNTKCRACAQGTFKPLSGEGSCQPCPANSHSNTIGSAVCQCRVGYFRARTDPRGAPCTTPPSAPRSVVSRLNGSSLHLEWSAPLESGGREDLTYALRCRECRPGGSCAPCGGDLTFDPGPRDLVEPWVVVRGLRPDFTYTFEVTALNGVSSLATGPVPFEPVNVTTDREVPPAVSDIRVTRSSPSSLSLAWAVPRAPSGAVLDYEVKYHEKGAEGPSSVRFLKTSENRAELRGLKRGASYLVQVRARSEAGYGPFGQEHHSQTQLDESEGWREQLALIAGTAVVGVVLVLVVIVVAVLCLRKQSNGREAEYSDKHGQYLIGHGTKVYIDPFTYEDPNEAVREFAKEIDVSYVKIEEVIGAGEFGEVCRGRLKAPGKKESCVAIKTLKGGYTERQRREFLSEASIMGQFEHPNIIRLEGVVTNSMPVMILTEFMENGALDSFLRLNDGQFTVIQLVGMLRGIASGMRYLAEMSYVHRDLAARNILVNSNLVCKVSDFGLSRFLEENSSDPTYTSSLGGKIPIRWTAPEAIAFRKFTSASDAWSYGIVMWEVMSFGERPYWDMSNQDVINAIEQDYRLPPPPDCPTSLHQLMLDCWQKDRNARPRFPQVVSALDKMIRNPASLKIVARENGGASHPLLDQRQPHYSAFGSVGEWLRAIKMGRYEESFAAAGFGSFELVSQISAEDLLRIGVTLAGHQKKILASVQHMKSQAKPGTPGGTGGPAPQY
PostGolgi ctrl – growth inhibition of yeast control strain, primary screen, counter-screen for post-Golgi transport modulator project | efflux-deficient yeast background strain, growth absorbance A615, 16 h | inhibition, % at 10 µM | 98,000 tested, 5% active | AID 738, 2007
* hit, by the source's call; . = no result given. Rule as the data show it, unless noted: active = inhibition above about 30%; inactive = the rest.

SMILES | PostGolgi yeast | E coli WT exp | tolC growth inh | EphB4 ephrin blk | PostGolgi ctrl
CC(CCc1ccccc1)NC(=O)C1CCN(S(=O)(=O)N2CCCCC2)CC1 (centres undefined) | 13.2 | -5.0 | 4.2 | -3.6 | -1.7
Cc1nc2sccn2c1-c1nc(-c2cc3ccccc3o2)cs1 | 1.2 | 0.0 | -3.3 | -12.2 | 34.3*
CCCOC(=S)Nc1ccccc1 | -6.9 | 13.0 | . | -7.1 | -6.5
CC(CCc1ccccc1)NC(=O)/C=C/c1ccccc1 (centres undefined) | 6.0 | -6.0 | . | -0.1 | 39.9*
Cc1c(C=O)cnn1CCC(=O)O | . | . | . | 3.4 | .
O=c1ncn(-c2ccccc2F)c2ncccc12 | 10.2 | 1.0 | . | -6.2 | 16.6
COc1ccc(NC(=O)N(C2CCCCC2)C2CCN(C(C)C)CC2)c(OC)c1 | 12.2 | 0.0 | -27.9 | 1.1 | 3.0
CCCCCCCCCCCC(=O)N/N=C/c1ccco1 | 16.1 | -4.0 | . | 6.2 | 10.8
Cc1cc2ncn(-c3ncnc4sc5c(c34)CCC(C)C5)c2cc1C (centres undefined) | 3.6 | 6.0 | . | 2.3 | 69.8*
CC1C/C(=N/NC(=O)c2cccc(F)c2)c2ccc(O)cc2C1 (centres undefined) | -1.7 | -8.0 | . | -4.8 | 4.9
O=c1c(/C=C(\O)c2ccccc2)nc2ccccc2n1-c1ccccc1 | -9.6 | -8.0 | . | -3.9 | 30.4*
OC(CSc1c(Cl)cccc1Cl)CN1CCN(c2ccc(F)cc2)CC1 (centres undefined) | 19.8 | -7.0 | . | -1.3 | 37.3*
CCn1c(SCC(=O)N2CCN(c3ccc(Cl)cc3)CC2)nc2ccccc2c1=O | -9.9 | -6.0 | -13.3 | -0.9 | 55.4*
COc1ccc(-c2nc3ccccc3c(=O)n2CCCN2CCOCC2)cc1 | -4.3 | 6.0 | 1.2 | -7.7 | 1.2
Cc1cc2c(=O)n(Cc3ccco3)c(SCC(=O)N3CCCc4ccccc43)nc2s1 | 4.2 | -14.0 | 43.5 | -5.2 | 31.6*
CCCCNC(=S)NNC(=O)c1nn(C)cc1Cl | . | . | . | 0.7 | .
Cc1ccc(-c2nc3cnccn3c2Nc2c(C)cccc2C)o1 | -6.6 | 11.0 | . | -4.2 | 9.8
O=C(N/N=C/c1c[nH]c2ccccc12)c1ccn(Cc2ccc(Cl)cc2Cl)n1 | 5.6 | -5.0 | . | 2.9 | 9.8
O=C(c1ncc[nH]1)c1ccccc1C(=O)N1CCOCC1 | -0.6 | 9.0 | -15.2 | -7.2 | 33.1*
O=c1cc(N2CCCCC2)c(-c2ccccc2)nn1Cc1c(Cl)cccc1Cl | -3.8 | -14.0 | . | 7.5 | 45.5*
CCOC(=O)c1c(C)[nH]c(C)c1C(=O)COC(=O)c1ccc(Cl)c(S(=O)(=O)NCc2ccccc2)c1 | -7.3 | -12.0 | . | -1.3 | 23.7
COc1ccc(CN(Cc2cc3cc4c(cc3[nH]c2=O)OCO4)C(=O)NC2CCCCC2)cc1 | 0.3 | -14.0 | 72.0* | 6.3 | 9.0
CC(C)(C)NC(=O)C(c1ccco1)N(C(=O)Cn1nnc(-c2ccc(F)cc2)n1)c1ccccc1F (centres undefined) | 76.3* | 0.0 | 71.0* | -6.1 | 79.2*
O=C(Nc1nccs1)c1sc2ccccc2c1Cl | -0.8 | -10.0 | . | 1.5 | 8.8
CC(=O)n1c(Cl)c(NC(=O)CCl)c2ccccc21 | 11.7 | 3.0 | . | 3.5 | -2.1
SMILES | PostGolgi yeast | E coli WT exp | tolC growth inh | EphB4 ephrin blk | PostGolgi ctrl
CCn1c(SCC(=O)N2CCCc3ccccc32)nnc1-c1ccoc1C | . | . | . | -3.9 | .
COC(=O)CCC(=O)NNC(=O)CCCOc1ccc(Cl)cc1Cl | 1.9 | 6.0 | . | -3.1 | 7.3
COC(=O)c1ccc(CC(=O)c2c(C)cc(O)cc2O)o1 | 4.6 | 3.0 | -17.9 | -1.0 | 2.9
COc1ccccc1N1CCN(C(=O)C2CC=CCC2C(=O)O)CC1 (centres undefined) | -3.4 | 4.0 | -6.3 | 3.6 | 14.4
COC(=O)c1ccccc1NC(=O)c1ccc(COc2cc(C)cc(C)c2)o1 | 8.9 | -24.0 | . | -3.8 | 30.5*
Cc1[nH]n(-c2ccccc2)c(=O)c1Sc1ccc(Cl)cc1 | -2.9 | 4.0 | . | -6.7 | 35.0*
COc1cc(NS(=O)(=O)c2ccc(NC(=O)COc3ccccc3Cl)cc2)nc(OC)n1 | -15.3 | -8.0 | 71.5* | -1.2 | 3.4
COc1cccc(NC(=O)c2ccccc2-c2nc(-c3ccc(F)cc3)no2)c1 | 25.2 | -9.0 | 23.7 | -1.6 | 55.7*
O=C(Nc1ccc(Cl)cc1)NC1CCCC1Cc1ccco1 (centres undefined) | 3.9 | 23.0 | 100.0* | -3.1 | 22.5
CCN(c1ccccc1)S(=O)(=O)c1ccc(NCC2COc3ccccc3O2)nc1 (centres undefined) | 15.2 | -21.0 | 61.6* | 4.5 | 55.6*
COC(=O)[C@H](C)NC(=O)NC(C)CCc1ccccc1 (some centres undefined) | 6.4 | 10.0 | . | -4.0 | 35.8*
O=C(CN1CCN(c2ccccn2)CC1)N1c2ccccc2Sc2ccc(C(F)(F)F)cc21 | 3.5 | -8.0 | 53.4 | 3.9 | 41.0*
CCc1nc(SCC(=O)Nc2sc(C)c(C)c2C(=O)OC)c2ccccc2n1 | 3.4 | -2.0 | . | -0.6 | 4.8
CCNC(=O)NC(=O)COC(=O)c1ccccc1SCC(=O)NC(=O)NCC | 3.2 | -7.0 | 11.4 | 6.3 | 3.6
COC(=O)CNC(=O)/C=C/c1ccc(OC)cc1 | -3.8 | 5.0 | . | 5.5 | 6.9
CCCCc1nc(NCCNC(=O)c2ccco2)c(C#N)c2c1CSC(C)(C)C2 | 17.7 | 5.0 | 2.9 | -10.2 | 100.4*
COc1ccc2[nH]c(=O)c(CN(C(=O)NC3CCCCC3)C3CCCCC3)cc2c1 | 2.2 | -10.0 | 72.0* | . | 12.2
COC(=O)NC1CSCC1OC(=O)CN1C(=O)c2ccccc2C1=O (centres undefined) | 2.2 | 11.0 | -20.1 | . | 40.1*
COc1ccc(OC)c(NC(=O)C2CCN(c3nc(C)cc(C)n3)CC2)c1 | 1.2 | -2.0 | -13.9 | -2.1 | 37.0*
COc1ccc2c(Cl)c(C(=O)NCCCn3ccnc3)sc2c1Cl | -17.3 | 1.0 | . | -1.8 | -7.0
Cc1c(C=O)c2ccccc2n1CC(=O)N1CCc2ccccc2C1 | . | . | . | 6.2 | .
Cc1nc(N2CCN(C(=O)c3ccco3)CC2)c2c3c(sc2n1)CCCC3 | . | . | . | 5.0 | .
Cc1ccc(C)c(CSc2nnc(-c3cccs3)n2Cc2ccco2)c1 | 25.8 | -5.0 | . | -7.7 | 35.2*
CCCN(Cc1cc2ccc(C)cc2[nH]c1=O)S(=O)(=O)c1ccccc1 | 8.1 | 3.0 | . | 0.3 | 36.5*
CCCN(CCC)CC(=O)Nc1cccc2c1OCO2 | -1.1 | 9.0 | . | -0.8 | 4.2
COc1cc(NC(=O)c2ncn[nH]2)cc(OC)c1OC | . | . | 9.7 | 3.4 | .
CCCC(O)(c1ccc(Cl)cc1)C(CN1CCOCC1)c1ccccc1 (centres undefined) | 1.2 | 1.0 | . | 0.2 | 50.3*
Fc1ccc(-n2nnnc2-c2cnc(-c3cccs3)nc2C(F)(F)F)cc1 | 1.1 | -7.0 | . | -2.6 | 45.5*
O=C1CC(N(C(=O)c2ccco2)c2cccc(Cl)c2)C(=O)N1c1cccc(Cl)c1 (centres undefined) | -5.1 | -7.0 | . | -1.0 | 12.8
CCCCN(CCCC)S(=O)(=O)c1ccc(C(=O)Nc2nnc(COC)o2)cc1 | 0.7 | 5.0 | 96.9* | -1.0 | -2.9
